# Most compounds without a hit are left out; they make up all but 1.4% or so of the library.
# Rin1 Abl inh: inhibitors of human Rin1-Abl protein interaction | TR-FRET Rin1/Abl binding, biochemical | AID 588664 | 360,000 tested, 0.4% active | inhibition, % at 7.35 µM; in the data active means inhibition above about 5%, passing the limit was not always enough
# UCH37 DUB inh: inhibitors of human deubiquitinating enzyme UCH37; purified proteasome/UCH37, Ub-AMC cleavage fluorescence; inhibition, % (concentration not given with the values); 330,000 tested, 0.33% active; AID 588478;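 active means mean inhibition over replicate wells above about 20%, limit read from the data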;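 further: 0% = compound-free wells with enzyme and 100% = wells lacking proteasome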
#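 system = Proteasome-associated human UCH37 deubiquitinase | amount = 0.15 nM proteasome as dispensed | medium = pH 7.4 Tris-HCl (50 mM) with ovalbumin, ATP-MgCl2, DTT | incubation = 30 min preincubation with enzyme, 25 min cleavage at room temperature | detection = AMC fluorescence 355/460 nm | read-out basis = percent inhibition | controls = no-proteasome and no-compound wells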
# ATG4B inhibitor: blocks human ATG4B protease cleavage of LC3 substrate | Q9Y4P1 | ATG4B cleavage of LC3-PLA2, NBD-HPC fluorescence, 1 h | inhibition, % at 8.33 µM | 340,000 tested, 0.51% active; in the data active means inhibition above about 40%
# Target sequence (Q9Y4P1 whole entry, looked up): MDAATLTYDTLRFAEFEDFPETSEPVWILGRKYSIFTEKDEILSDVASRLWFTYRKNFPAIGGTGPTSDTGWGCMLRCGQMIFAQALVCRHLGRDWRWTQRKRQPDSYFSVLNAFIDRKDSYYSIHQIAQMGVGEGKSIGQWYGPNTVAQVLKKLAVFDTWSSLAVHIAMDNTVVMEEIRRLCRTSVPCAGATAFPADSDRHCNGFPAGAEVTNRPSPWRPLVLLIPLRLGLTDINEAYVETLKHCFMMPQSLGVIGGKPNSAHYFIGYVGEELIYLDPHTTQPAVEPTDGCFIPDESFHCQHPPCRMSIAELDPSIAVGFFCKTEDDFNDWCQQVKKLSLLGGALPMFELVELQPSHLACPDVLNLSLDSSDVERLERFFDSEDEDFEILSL
# Tb MetRS inh: blocks T. brucei methionyl-tRNA synthetase activity. purified T. brucei MetRS, ATP depletion, Kinase-Glo luminescence. inhibition, % at 11.9 µM. 360,000 tested, 0.4% active. AID 624268;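 active means inhibition above a per-plate cutoff of the control wells' mean inhibition plus 3 SD, cut at about 5.5% in these data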;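 further: 0% = DMSO wells median and 100% = median of wells with control inhibitor compound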
#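 Material – parasite MetRS enzyme · Medium – HEPES-MgCl2-KCl buffer plus DTT, spermine, BSA, pyrophosphatase · Reagent – ATP, methionine and E. coli bulk tRNA substrates · Times – 15 min enzyme-compound preincubation, 2 h reaction, 10 min detection, 25 °C · Measured by – luminescence of leftover ATP · Evaluation – percent inhibition relative to median high and low control wells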
# Rin1-Abl confirm: Rin1-Abl interaction inhibition confirmation; shares compounds with Rin1 Abl inh; TR-FRET Rin1-Abl binding, purified proteins; inhibition, % at 7.35 µM; 1,300 tested, 49% active; AID 602124
# GFP quencher: quenches GFP fluorescence, counter-screen for Rin1-Abl inhibitors; 1,300 tested, 8.5% active; shares compounds with Rin1 Abl inh; inhibitors/quenchers counterscreen; inhibition, % at 6.75 µM;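 further: ABL1-eGFP fusion protein alone without its partner RIN1-SBP; 0% = protein with vehicle and 100% = wells lacking protein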
# GFP quench dose: quenches GFP in dose response, Rin1-Abl counter-screen; AID 602182; GFP fluorescence interference/quenching counterscreen; IC50, µM; shares compounds with Rin1 Abl inh; 230 tested, under 10 active; call rule not given here;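 further: ABL1-eGFP fusion protein alone without its RIN1 binding partner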
# Numbers without * were called inactive; nt = no result given. Unless noted, no stated cut-off is given here; in the data, active means inhibition above about 6.5%; inactive means the rest.
SMILES,Rin1 Abl inh,UCH37 DUB inh,ATG4B inhibitor,Tb MetRS inh,Rin1-Abl confirm,GFP quencher,others
CC[C@]12c3[nH]c4ccc(Cl)cc4c3CCN1C(=O)[C@@H](CC(=O)NCC13CC4CC(CC(C4)C1)C3)C[C@@H]2C(=O)N1CCN(C(=O)c2ccco2)CC1,21*,3,-16,-1,16*,-1,
CC1(C)Cc2nc3nc(SCC(=O)NCCc4ccccc4)n(-c4ccccc4)c(=O)c3cc2CO1,8.2*,-6,-4,-1,6,2,
CC(C)N=c1scc(-c2cccs2)n1/N=C/c1ccc(O)c(O)c1O,14*,nt,23,-1,12*,2,
Cc1c(NC(=O)CSc2ncccn2)c(=O)n(-c2ccccc2)n1C,5.4*,0,4,-1,2,-1,
COc1ccc(C(c2oc(CO)cc(=O)c2O)c2oc(CO)cc(=O)c2O)cc1,16*,4,4,0,11*,2,
Cc1nn(Cc2ccccc2)c(C)c1/C=N/NC(=O)c1ccccc1O,-1,nt,1,0,nt,nt,
CC1CCN(CCCOc2ccc(Cl)cc2Br)CC1,0,1,-19,5,nt,nt,
Cc1ccc(NS(=O)(=O)c2cc(OCC(N)=O)c(C)cc2Cl)cc1C,12*,3,-6,-1,-1,-1,
C/C(=N\NC(=O)c1sccc1C)c1ccncc1,1,nt,-1,-1,nt,nt,
Cc1cccc(NC(=S)NCC(C)CSc2ccc(Cl)cc2)c1 (stereo not given),-1,nt,34,0,nt,nt,
O=C(CSc1nc2ccccc2c(=O)[nH]1)Nc1ccc(S(=O)(=O)N2CCCC2)cc1,8.9*,4,-3,0,5,2,
CC(=O)Nc1ccc(NC2=C(Cl)C(=O)c3ccccc3C2=O)cc1,nt,12,2,nt,nt,nt,
COc1ccc(NS(=O)(=O)c2cc(N)ccc2N2CCOCC2)cc1,8.3*,1,-4,0,0,-1,
COc1ccc(-c2noc3c2-c2nc(C(C)C)sc2CC3)cc1,3,1,3,0,nt,nt,
COc1ccc(Cn2c(C(F)(F)F)ccc(C(N)=O)c2=O)cc1,-2,-2,3,-1,nt,nt,
CC[C@]12c3[nH]c4ccc(OC)cc4c3CCN1C(=O)C(CC(=O)NCC13CC4CC(CC(C4)C1)C3)C[C@@H]2C(=O)N1CCN(C(=O)c2ccco2)CC1 (stereo not given in full),54*,-1,-17,-1,59*,2,GFP quench dose=>68
Cc1c(F)cccc1NC(=O)CCCCCC1NC(=O)NC1C (stereo not given),86*,2,6,0,98*,-1,GFP quench dose=>68
COc1ccc(C(=O)NCCc2nnc3ccc(SCC(=O)N4CCOCC4)nn23)cc1,5,-2,-7,1,nt,nt,
O=C(COC(=O)C1CCN(S(=O)(=O)c2ccc(Cl)c(C(F)(F)F)c2)CC1)NCC1CCCO1 (stereo not given),-1,nt,nt,0,nt,nt,
Cc1ccc(NC(=O)N2CCCC2C(=O)NCC2CCCO2)cc1 (stereo not given),0,2,-4,0,nt,nt,
Cc1ccc(C(=O)N2CC(C)CC(C)C2)cc1NC1=NC2CS(=O)(=O)CC2S1 (stereo not given),22*,3,-4,1,26*,0,GFP quench dose=>68
CC1C=CCC2C(=O)N(c3cccc(C(=O)NCc4ccccc4)c3)C(=O)C12 (stereo not given),7.8*,2,3,-1,-2,0,
CCOc1ccc(-c2c(C#N)c(N)nc3sc(C(=O)c4ccccc4)c(N)c23)cc1,1,nt,-3,0,nt,nt,
CC1(c2nnc(-c3ccncc3)o2)CC(c2ccc([N+](=O)[O-])cc2)=NO1 (stereo not given),18*,2,2,0,21*,0,
COC(=O)c1ccc(CSc2nnc(-c3ccncc3)o2)o1,19*,1,0,-1,39*,-1,GFP quench dose=>68
O=C1c2ccccc2C(=O)N1N=Cc1ccc(O)c(O)c1,nt,6,nt,nt,nt,nt,
COCCCNc1nc(SCc2ccccc2)nc2sc3c(c12)CCC3,4,0,23,-2,nt,nt,
CC(=O)NCCc1nc2cc(NS(=O)(=O)c3ccc(Cl)cc3)ccc2n1C,-1,5,1,0,nt,nt,
O=C(NC1CCCCC1)c1cccnc1C(=O)O,5.9*,3,4,0,2,0,
O=C(Nc1ccccc1Cl)c1ccc2ccccc2c1,7.6*,5,2,-2,-3,0,

# Source: PubChem BioAssay
